Screens deposited in PubChem by Sanford-Burnham Center for Chemical Genomics.
EBI2 block: EBI2 receptor antagonists, beta-arrestin recruitment, primary screen, cell-based, luminescence, 7a,25-OHC stimulation, uHTS | G-protein coupled receptor 183 (Homo sapiens), P32249 | 7a,25-OHC stimulated | inhibition, % at 5 µM | hit rate 0.81% among 360,000 | AID 651636, 2012; in the data active = inhibition above about 38%;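 also: enzyme fragment complementation signal reports receptor beta-arrestin coupling in cells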
Target sequence (P32249 whole entry, looked up, the tested form may be a part): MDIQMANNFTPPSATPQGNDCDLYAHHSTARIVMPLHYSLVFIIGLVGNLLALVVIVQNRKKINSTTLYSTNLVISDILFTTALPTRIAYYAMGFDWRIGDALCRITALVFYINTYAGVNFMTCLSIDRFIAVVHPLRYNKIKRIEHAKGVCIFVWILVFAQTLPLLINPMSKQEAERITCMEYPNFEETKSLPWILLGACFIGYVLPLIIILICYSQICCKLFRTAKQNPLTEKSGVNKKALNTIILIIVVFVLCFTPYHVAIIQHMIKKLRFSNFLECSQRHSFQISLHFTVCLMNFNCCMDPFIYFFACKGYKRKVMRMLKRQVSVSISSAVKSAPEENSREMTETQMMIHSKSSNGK
APJ ag: agonists of human apelin receptor APJ, primary screen, CHO-K1 cells, PathHunter beta-arrestin, luminescence | P35414 | 0% DMSO wells, 100% apelin | hit rate 0.11% among 330,000 | AID 2520, 2010 | activation, % at 20 µM;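 active = activation more than six SD over the plate average, tested at 20 µM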
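Assay system – PathHunter CHO-K1 APJ (AGTRL-1) beta-arrestin reporter cells · Compound – one dose, 20 µM compound, 1% DMSO · Timing – compound 90 min 25 °C, reagent 1 h · Measured by – luminescence from split beta-galactosidase complementation, Galacton Star/Emerald II substrate · Measure – beta-arrestin recruitment to APJ as agonist activity, luminescent signal · Benchmarks – DMSO vs Apelin-13 10 nM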
APJ antag: antagonists of human apelin receptor APJ, primary screen, CHO-K1 cells, beta-arrestin complementation, luminescence; P35414; inhibition, % at 20 µM; hit rate 0.32% among 330,000; AID 2521, 2010;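 active = inhibition above about 40% at 20 µM, limit read from the data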;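 also: cells challenged with 10 nM apelin-13 agonist together with compound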
CXCR6 inh: CXCR6 receptor inhibitors, primary screen, cell-based, beta-arrestin, luminescence, CHO-K1 PathHunter, 1536-well. hit rate 0.36% among 360,000. inhibition, % at 20 µM. C-X-C chemokine receptor type 6 (Homo sapiens), O00574; in the data active = inhibition above about 34%, passing the limit was not always enough;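 also: antagonist mode with CXCL16 agonist at 10 nM final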
CCR6 antagonist: CCR6 receptor antagonists, primary screen, cell-based, CHO-K1, luminescence, beta-arrestin, uHTS; C-C chemokine receptor type 6 (Homo sapiens), P51684; CHO-K1 CCR6 PathHunter beta-arrestin, CCL20-stimulated; inhibition, % at 20 µM; hit rate 0.49% among 340,000;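 active = compounds whose inhibition of the agonist-driven luminescence signal at 20 µM reaches about 50%, limit read from the data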;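 also: cells stimulated with CCL20 at 14 nM final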
APJ ag confirm: agonists of human apelin receptor APJ, confirmation, cell-based, single concentration, CHO-K1, beta-arrestin, luminescence. shares compounds with APJ ag. CHO-K1 APJ PathHunter beta-arrestin. activation, % at 20 µM. hit rate 10% among 310. AID 2764, 2010;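 active = activation above 40%, taking the highest of four retests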
APJ antag confirm: APJ antagonists blocking beta-arrestin recruitment, confirmation, cell-based, luminescence, single concentration, uHTS hits; inhibition, % at 20 µM; hit rate 66% among 950; AID 2766, 2010; shares compounds with APJ antag; antagonist mode; in the data active = inhibition above about 50%
A number is an active result; - = inactive; . = no result shown. This is a sample that favours compounds with a hit; in the whole collection about 1.5% have one here.

SMILES	EBI2 block	APJ ag	APJ antag	CXCR6 inh	CCR6 antagonist	APJ ag confirm	others
CN1CCN(C(=O)/C=C/c2c(F)cccc2Cl)CC1	-	-	-	-	-	.
CNC(=S)N1C2CCCC1CC(NC(=O)c1ccc(F)cc1)C2 (centres undefined)	-	-	-	-	-	.
CC1=C(C(=O)OCc2ccccc2)C(c2cccc(F)c2)NC(=O)N1 (centres undefined)	-	19	-	-	-	-
COc1ccc(/C=N/Nc2cc(C)nc3ccc(OC)cc23)c(OC)c1	-	61	-	-	-	64
COC(=O)C1=C(Cn2cnc3ccccc32)NC(=O)NC1c1cc(C)ccc1C (centres undefined)	-	76	46	-	-	62	APJ antag confirm=-
O=C(COC(=O)/C=C/c1cccs1)NC(=O)Cc1ccccc1	-	-	-	-	-	.
CN(C(=O)c1ccncc1)C1CCCCC1	-	-	-	-	-	.
CCOC(=O)N1CCC(NC(=O)C2CCN(C(=O)c3cc4sccc4n3CC)CC2)CC1	-	-	-	-	-	.
CCc1nc2ccc(C(=O)N3CCN(c4cccc(OC)c4)CC3)cc2nc1CC	-	-	-	-	-	.
Cc1ncc(CO)c2c1Oc1nc(-c3ccccc3)nc(SCC(=O)N(C)c3ccccc3)c1C2	.	28	-	.	.	-
CC(C)(O)c1ccc2c(c1)CCC1C(C)(C(=O)O)CCCC21C (centres undefined)	-	-	-	-	-	.
C=CCN1C(=O)/C(=C2/Sc3ccccc3N2CC)SC1=S	-	-	-	-	-	.
N#CC(c1ccccc1)c1ccc2c(C(F)(F)F)cc(C(F)(F)F)nc2n1 (centres undefined)	-	-	41.7	-	53.1	.	APJ antag confirm=87.8
C/C(=N\NC(=O)CN(c1ccc(Oc2ccccc2)cc1)S(C)(=O)=O)C(C)(C)C	-	-	-	-	-	.
CCCCn1c(N)c(N(CCOC)C(=O)c2ccc(-c3ccc(C(C)=O)cc3)o2)c(=O)[nH]c1=O	-	-	-	-	-	.
O=c1[nH]c2ccccc2c2nc(-c3cccc(S(=O)(=O)N4CCCC4)c3)nn12	-	-	-	-	-	.
Cc1csc2nc(COC(=O)c3ccc(Cl)c([N+](=O)[O-])c3)cc(=O)n12	-	30	-	-	-	-
Cc1nn(Cc2ccccc2)c(C)c1NC(=O)CSc1nc2sc3c(c2c(=O)n1C)CCC3	.	29	-	.	-	40
O=C(NCc1ccc(Cl)cc1)C1CCC(CNc2c(N3CCCC3)c(=O)c2=O)CC1 (centres undefined)	-	-	-	-	-	.
O=[N+]([O-])c1cccc(N/N=C/c2cc([N+](=O)[O-])ccc2O)c1	-	-	46.5	-	-	.	APJ antag confirm=-
CS(=O)c1nc(-c2ccc(Br)cc2)cc(-c2ccccc2)c1C#N (centres undefined)	64	36	-	-	-	-
CC1=C(C(=O)OCc2ccc3c(c2)OCO3)C(c2ccc(F)cc2)NC(=O)N1 (centres undefined)	-	29	-	-	-	-
CC(C)(C)NC(=O)C(c1ccccc1)n1c(=O)c(-c2ccccc2)nc2ccccc21 (centres undefined)	-	.	.	.	.	.
CC(C)CN(Cc1cc(=O)oc2cc(-c3ccccc3)c(O)cc12)CC(C)C	-	19	-	-	-	-
CCCCn1nnnc1C(c1ccnc2ccccc12)N1CCN(C/C=C/c2ccccc2)CC1 (centres undefined)	-	.	.	-	.	.
SMILES	EBI2 block	APJ ag	APJ antag	CXCR6 inh	CCR6 antagonist	APJ ag confirm	others
CCCCCCCCCn1c2c(c(=N)c3c1CCC3)CCCC2	-	10	41	-	-	-	APJ antag confirm=-
Cc1ccc(NC(=O)n2ncc3c(C)cccc32)cc1F	-	-	-	-	-	.
CCOc1ccccc1-c1nc(-c2ccc(NC(=O)Cc3ccc(OC)cc3)cc2)no1	-	22	-	-	-	-
CCOc1ccc(NC(=O)COc2ccc(C(=O)NC(C)c3ccc(S(N)(=O)=O)cc3)cc2OC)cc1 (centres undefined)	-	-	-	-	-	.
O=C(COC(=O)c1ccc2c(c1Cl)C(=O)c1ccccc1C2=O)NC1CC1	-	13	-	-	-	-
O=C(Nc1ccccc1)c1sccc1Oc1ccc([N+](=O)[O-])cc1F	-	-	-	-	-	.
CC1CCN(S(=O)(=O)c2ccc3nc(N4CCN(c5ccccc5)CC4)ccc3c2)CC1	.	53	-	.	-	-
O=C(COC(=O)c1ccc(Cl)nc1)NCCc1ccc(F)cc1	-	-	-	-	-	.
CC(C)C(=O)N1CCN(c2ccc(NC(=O)COc3ccccc3[N+](=O)[O-])cc2)CC1	-	16	-	-	-	54
CCOc1ccc(Nc2nc(NCC3CCCO3)c3ccccc3n2)cc1 (centres undefined)	66	13	-	-	-	-
CCSc1nnc(NC(=O)C2CC(=O)N(Cc3ccccc3)C2)s1 (centres undefined)	-	-	-	-	-	.
COc1cc(N=Nc2ccc(Br)cc2)cc(C=O)c1O	-	.	.	53	.	.
CC1=C(C)/C(=N\OS(=O)(=O)c2ccccc2)C=CC1=O	-	41	-	51	87	-
N/C(=N\OC(=O)c1cccc(Br)c1)c1ccccn1	-	34	-	-	-	-
Cc1ccc(Cl)cc1NC(=O)CON=C(N)c1ccccc1	-	-	-	-	-	.
COc1ccccc1-n1c(=O)c(C#N)c(-c2ccc([N+](=O)[O-])cc2)c2cc(C(=O)c3ccccc3O)cnc21	-	-	-	-	-	.
Cc1ccc(NC(=S)NNc2ncc(C(F)(F)F)cc2Cl)c(C)c1	-	-	53.1	65.0	81.0	.	APJ antag confirm=-
CN(/N=C/c1cc([N+](=O)[O-])ccc1O)c1ccccc1	-	-	41.8	48.5	63.6	.	APJ antag confirm=62.7
NC(=O)c1ccc(NC(=O)COC(=O)CC2Sc3ccccc3NC2=O)cc1 (centres undefined)	-	-	-	-	-	.
CCCCNc1c(-c2ccc(OC)c(Sc3ccc(OC)cc3)c2)nc2ccccn12	-	37	-	-	-	-
COc1ccc(CCNc2ccncn2)cc1	-	-	-	-	-	.
COc1cc2c3nnc(-c4ccc(F)cc4)c-3cn(Cc3ccccc3)c2cc1OC	-	24	-	-	-	-
O=C(Nc1ccc(F)c(Cl)c1)c1csc(COCCO)n1	-	.	.	-	.	.
Cc1ccc(N(CC(=O)NCc2ccc3c(c2)OCO3)C(=O)c2csnn2)cc1	-	-	-	-	-	.
COc1ccc(NS(=O)(=O)c2ccc3ccccc3c2)c2ncccc12	-	-	66.1	-	-	.	APJ antag confirm=51.9
C/C(COc1ccccc1)=N\NC(=O)c1nnn(-c2nonc2N)c1CSc1ccccc1	-	19	-	-	-	-
